From ChEMBL document CHEMBL1139506, “Effect on K(ATP) channel activation properties and tissue selectivity of the nature of the substituent in the 7- and the 3-position of 4H-1,2,4-benzothiadiazine 1,1-dioxides” (J Med Chem, 2005)

Legend:
[1] = species: Rattus norvegicus; experiment: Effect on insulin secretion from rat pancreatic islets at 50 uM concentration (n=12); assay type: functional
Procedure, shortened: (§1)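 Islets isolated by collagenase from fed Wistar rats (180-220 g); groups of 10 preincubated 30 min, 37 °C, in bicarbonate salt medium with 2.8 mM glucose, 0.5% dialyzed albumin, O2/CO2 95:5. Then incubated 90 min, 37 °C, with 16.7 mM glucose plus drug. Insulin measured by radioimmunoassay against rat insulin standard; expressed as % of drug-free 16.7 mM glucose control; mean ± SEM (n).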

[2] = species: Rattus norvegicus; experiment: Concentration required for 50% inhibition of insulin release in rat pancreatic B-cells; assay type: functional, cell-based
[3] = species: Rattus norvegicus; experiment: ED50/IC50 ratio was determined; assay type: functional
[4] = species: Rattus norvegicus; experiment: Effect on insulin secretion from rat pancreatic islets at 1 uM concentration (n=16); assay type: functional; procedure, shortened: as §1
[5] = species: Rattus norvegicus; experiment: Concentration required for relaxation of the 30 mM KCl-induced contraction of rat aortic rings (n=4); assay type: functional; conditions: Aorta, read-out: ED50 (the source's name)
Procedure, shortened: (§2)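 Endothelium-denuded transverse aortic rings (3-4 mm) from fed Wistar rats (180-200 g); isometric tension by force transducer. After 60 min equilibration, contracted with 30 mM KCl; at stable tension, drug added cumulatively until maximal relaxation or up to 0.3 mM. Relaxation expressed as % of KCl contraction; ED50 (50% inhibition of KCl plateau) from dose curves; mean ± SEM (n).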

[6] = species: Rattus norvegicus; experiment: Effect on insulin secretion from rat pancreatic islets at 10 uM concentration (n=14); assay type: functional; procedure, shortened: as §1
[7] = species: Rattus norvegicus; experiment: Effect on insulin secretion from rat pancreatic islets at 10 uM concentration (n=16); assay type: functional; procedure, shortened: as §1
[8] = species: Rattus norvegicus; experiment: Effect on insulin secretion from rat pancreatic islets at 10 uM concentration (n=15); assay type: functional; procedure, shortened: as §1
[9] = species: Rattus norvegicus; experiment: Effect on insulin secretion from rat pancreatic islets at 50 uM concentration (n=21); assay type: functional; procedure, shortened: as §1
[10] = species: Rattus norvegicus; experiment: Effect on insulin secretion from rat pancreatic islets at 1 uM concentration (n=23); assay type: functional; procedure, shortened: as §1
[11] = species: Rattus norvegicus; experiment: Effect on insulin secretion from rat pancreatic islets at 50 uM concentration (n=11); assay type: functional; procedure, shortened: as §1
[12] = species: Rattus norvegicus; experiment: Effect on insulin secretion from rat pancreatic islets at 10 uM concentration (n=24); assay type: functional; procedure, shortened: as §1
[13] = species: Rattus norvegicus; experiment: Concentration giving 50% relaxation of the 30 mM KCl-induced contraction of rat aortic rings (n=5); assay type: functional; conditions: Aorta, read-out: ED50 (the source's name); procedure, shortened: as §2
[14] = species: Rattus norvegicus; experiment: Effect on insulin secretion from rat pancreatic islets at 1 uM concentration (n=20); assay type: functional; procedure, shortened: as §1
[15] = Ionization constant was determined; assay type: physicochemical
Procedure, shortened: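 Ionization constant found by UV spectroscopy in aqueous buffers spanning pH 5 to 12; pKa calculated with the Debye-Hückel equation at the absorbance maximum of the basic form.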

[16] = species: Rattus norvegicus; experiment: Effect on insulin secretion from rat pancreatic islets at 10 uM concentration (n=22); assay type: functional; procedure, shortened: as §1
[17] = species: Rattus norvegicus; experiment: Effect on insulin secretion from rat pancreatic islets at 50 uM concentration (n=14); assay type: functional; procedure, shortened: as §1
[18] = species: Rattus norvegicus; experiment: Concentration giving 50% relaxation of the 30 mM KCl-induced contraction of rat aortic rings (n=6); assay type: functional; conditions: Aorta, read-out: ED50 (the source's name); procedure, shortened: as §2
[19] = species: Rattus norvegicus; experiment: Effect on insulin secretion from rat pancreatic islets at 10 uM concentration (n=12); assay type: functional; procedure, shortened: as §1
[20] = species: Rattus norvegicus; experiment: Effect on insulin secretion from rat pancreatic islets at 50 uM concentration (n=18); assay type: functional; procedure, shortened: as §1
[21] = species: Rattus norvegicus; experiment: Effect on insulin secretion from rat pancreatic islets at 50 uM concentration (n=16); assay type: functional; procedure, shortened: as §1
[22] = species: Rattus norvegicus; experiment: Effect on insulin secretion from rat pancreatic islets at 10 uM concentration (n=23); assay type: functional; procedure, shortened: as §1
[23] = species: Rattus norvegicus; experiment: Effect on insulin secretion from rat pancreatic islets at 10 uM concentration (n=21); assay type: functional; procedure, shortened: as §1
[24] = species: Rattus norvegicus; experiment: Effect on insulin secretion from rat pancreatic islets at 50 uM concentration (n=15); assay type: functional; procedure, shortened: as §1
[25] = species: Rattus norvegicus; experiment: Effect on insulin secretion from rat pancreatic islets at 1 uM concentration (n=22); assay type: functional; procedure, shortened: as §1
[26] = species: Rattus norvegicus; experiment: Concentration giving 50% relaxation of the 30 mM KCl-induced contraction of rat aortic rings (n=10); assay type: functional; conditions: Aorta, read-out: ED50 (the source's name); procedure, shortened: as §2

With `CCCNC1=NS(=O)(=O)c2cc(OC)ccc2N1` the Residual insulin release [1] was 6.3%, the IC50 [2] was 8.9 µM and the Ratio [3] was over 34. It also gave a Residual insulin release [4] of 101.7%, an EC50 [5] of over 300 µM and a Residual insulin release [6] of 47.4%.
For `CCC(C)NC1=NS(=O)(=O)c2cc(S(C)(=O)=O)ccc2N1` (stereo unspecified), the Residual insulin release [7] was 97.2% and the EC50 [5] was 126 µM.
For `CCCCCc1ccc2c(c1)S(=O)(=O)NC(NC1CCC1)=N2`, the Residual insulin release [8] was 95.3% and the EC50 [5] was over 30 µM.
`N#Cc1ccc2c(c1)S(=O)(=O)N=C(NC1CCC1)N2` showed a Residual insulin release [9] of 54.3%, a Residual insulin release [8] of 102.6% and an EC50 [5] of 57.9 µM.
`Cc1ccc2c(c1)S(=O)(=O)NC(NC1CCC1)=N2` gave an IC50 [2] of 5.6 µM, a Ratio [3] of 10 and a Residual insulin release [10] of 99.5%. It also gave a Residual insulin release [11] of 3.7%, an EC50 [5] of 58.4 µM and a Residual insulin release [12] of 19.7%.
Work on `COc1ccc2c(c1)S(=O)(=O)NC(NC(C)C)=N2` yielded a Residual insulin release [1] of 4.4%, an IC50 [2] of 3.7 µM and a Ratio [3] of 74. For the same compound, the EC50 [13] was 274 µM, the Residual insulin release [12] was 8.5% and the Residual insulin release [14] was 67.6%. It also gave a pKa [15] of 10.1.
With `CCCNC1=NS(=O)(=O)c2cc(C(F)(F)F)ccc2N1` the Residual insulin release [16] was 77.9%, the EC50 [5] was 2.9 µM and the Residual insulin release [17] was 52%.
In the case of `CCNC1=NS(=O)(=O)c2cc(C)ccc2N1`, the IC50 [2] is reported as 2.5 µM, the Ratio [3] is reported as 84 and the Residual insulin release [10] is reported as 83.8%. The EC50 [18] was 210 µM and the Residual insulin release [19] was 8.6%.
Compound `CCOc1ccc2c(c1)S(=O)(=O)NC(NC(C)C)=N2` has an EC50 [5] of 233 µM and a Residual insulin release [6] of 65.9%.
Work on `CCC(C)NC1=NS(=O)(=O)c2cc([N+](=O)[O-])ccc2N1` (stereo unspecified) yielded an EC50 [5] of 6.1 µM and a Residual insulin release [20] of 63.3%.
Compound `CCOc1ccc2c(c1)S(=O)(=O)NC(NC1CCC1)=N2` has a Residual insulin release [7] of 84.9% and an EC50 [5] of over 300 µM.
For `CC(=O)Nc1ccc2c(c1)S(=O)(=O)N=C(NC(C)C)N2`, the EC50 [5] was over 300 µM, the pKa [15] was 9.8 and the Residual insulin release [21] was 89.3%.
In the case of `CCCCCc1ccc2c(c1)S(=O)(=O)NC(NCC)=N2`, the Residual insulin release [7] is reported as 104% and the EC50 [5] is reported as 6.6 µM.
For `CC(C)NC1=NS(=O)(=O)c2cc(C#N)ccc2N1`, the Residual insulin release [9] was 23.5%, the Residual insulin release [8] was 82.2% and the EC50 [5] was 42.7 µM. It also gave a pKa [15] of 8.56.
`CC(C)NC1=NS(=O)(=O)c2cc(C(=O)O)ccc2N1` showed a Residual insulin release [22] of 96.6%, an EC50 [5] of over 300 µM and a Residual insulin release [21] of 98.6%.
Work on `CC(C)C(C)NC1=NS(=O)(=O)c2cc([N+](=O)[O-])ccc2N1` (stereo unspecified) yielded an EC50 [5] of 2.8 µM and a Residual insulin release [21] of 90.4%.
`CCCNC1=NS(=O)(=O)c2ccccc2N1` gave a Residual insulin release [4] of 93.8%, an EC50 [5] of over 300 µM and a Residual insulin release [23] of 54.2%.
Compound `CCCNC1=NS(=O)(=O)c2cc(C(=O)O)ccc2N1` has a Residual insulin release [24] of 95.3%, a Residual insulin release [8] of 97.6% and an EC50 [5] of over 300 µM.
Compound `CCC(C)NC1=NS(=O)(=O)c2cc(C(F)(F)F)ccc2N1` (stereo unspecified) has a Residual insulin release [16] of 76.1%, a Residual insulin release [24] of 28.6% and an EC50 [5] of 8.9 µM.
`CCC(C)NC1=NS(=O)(=O)c2cc(C)ccc2N1` (stereo unspecified) gave an IC50 [2] of 11.2 µM, a Ratio [3] of 1.4 and a Residual insulin release [25] of 93.6%. For the same compound, the EC50 [26] was 15.5 µM and the Residual insulin release [22] was 50.7%.
Compound `CCNC1=NS(=O)(=O)c2ccccc2N1` has a Residual insulin release [10] of 77.4%, an EC50 [5] of over 300 µM and a Residual insulin release [19] of 25.8%.
